Screening data deposited in PubChem by several laboratories.
CHOP inh: inhibitors of CHOP induction in ER stress response | CHO-K1 CHOP-promoter luciferase, tunicamycin-induced, 15-18 h | inhibition, % at 10 µM | hit rate 3.8% among 220,000 | AID 2732;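 active means compounds that reduced the stress-induced luciferase reporter signal by more than about 70% of percent inhibition, limit read from the data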;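 further: 0% = tunicamycin plus vehicle and 100% = wells without tunicamycin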
UPR XBP1 act: adaptive UPR (XBP1) activation | CHO-XBP1 luciferase reporter, IRE1-XBP1 UPR activation, luminescence; percent of tunicamycin response, DMSO as zero | activation, % at 20 µM | hit rate 0.33% among 330,000 | AID 463104;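 active means versus positive control, 20 µM dose yields 30% or more activation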;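 further: 100% = tunicamycin at 10 µg/mL and 0% = DMSO only wells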
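Material: CHO-XBP1 cells stably carrying IRE1-XBP1-driven luciferase reporter / Amount: 1000 cells per well / Compound: 20 µM, 1% DMSO / Times: 6 h treatment, 37 °C / Detection: luciferase luminescence / Measure: % activation of reporter signal versus tunicamycin and DMSO controls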
Jurkat NFkB inh: inhibitors of the PMA/ionomycin-induced NF-kB reporter in Jurkat cells | inhibition, % at 4 µM | PMA/ionomycin-induced NF-kB luciferase reporter, luminescence | hit rate 0.53% among 330,000; in the data active means inhibition above about 50%
697 NFkB inh: inhibitors of the PMA/ionomycin-induced NF-kB reporter in 697 B cells; AID 435022; 697 B-cell NF-kB luciferase reporter, 16 h; hit rate 0.33% among 330,000; inhibition, % at 4 µM; in the data active means inhibition above about 35%
UPR CHOP act: activators of apoptotic arm of unfolded protein response (CHOP). CHO-CHOP luciferase reporter, UPR activation, luminescence; percent of tunicamycin response over DMSO baseline. activation, % at 10 µM. hit rate 0.34% among 330,000;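 active means at 10 µM dose, activation of 40% or more, normalized to positive control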;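 further: 100% = tunicamycin at 10 µg/mL and 0% = DMSO alone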
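measured by = luciferase luminescence | assay system = CHO-CHOP cells, stable luciferase reporter of PERK-eIF2a-CHOP signalling | amount = 500 reporter cells seeded per well | timing = 6 h compound exposure at 37 °C after overnight seeding | controls = positive tunicamycin 10 µg/mL, negative DMSO alone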
CHOP confirm: confirmation of CHOP induction inhibitors; AID 504437; hit rate 45% among 2,100; CHO-CHOP promoter luciferase reporter, tunicamycin-induced, luminescence; inhibition, % at 10 µM; shares compounds with CHOP inh;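 active means mean of three repeat readings of reporter signal inhibition above a set limit, cut at about 70% in these data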;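 further: 0% = tunicamycin plus vehicle and 100% = wells lacking tunicamycin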
Numbers without * were called inactive. The sample as a whole holds a higher share of hits than the screen did.

Screening CC(C)C(=O)Nc1cc(-c2nc3ncccc3o2)ccc1Cl returned UPR XBP1 act -3, Jurkat NFkB inh 18, 697 NFkB inh 12 and UPR CHOP act 2.
For COc1ccc(NC(=O)c2ccc(NC(=O)c3cccs3)cc2)cc1 the results were UPR XBP1 act 7, Jurkat NFkB inh -19, 697 NFkB inh 6 and UPR CHOP act 1.
CC[C@]12c3[nH]c4ccccc4c3CCN1C(=O)C(CC(=O)NCCC1=CCCCC1)C[C@@H]2C(=O)N1CCN(C(=O)C2CC2)CC1 (some centres not stated) was read as UPR XBP1 act -3, Jurkat NFkB inh 15, 697 NFkB inh -3 and UPR CHOP act 14.
For COc1ccc2c(C)nc(Nc3nc(C)c(C)c(=O)[nH]3)nc2c1 the results were CHOP inh 99*, UPR XBP1 act 8, Jurkat NFkB inh -56, 697 NFkB inh -80, UPR CHOP act -1 and CHOP confirm 106*.
Screening Cn1c(=O)c2c(ncn2Cc2nnc(N)s2)n(C)c1=O returned CHOP inh -14, UPR XBP1 act -2, Jurkat NFkB inh -23, 697 NFkB inh 3 and UPR CHOP act 0.
For Cc1nn(-c2ccccc2)c(N)c1-c1ccccc1 the results were CHOP inh -13, UPR XBP1 act 2, Jurkat NFkB inh -45, 697 NFkB inh -39 and UPR CHOP act 2.
For Cc1cccc(NC(=O)Cn2nc(-c3cccs3)ccc2=O)c1C the results were UPR XBP1 act -4, Jurkat NFkB inh 4, 697 NFkB inh 9 and UPR CHOP act -1.
Screening Cc1cc(C(C)(C)C)ccc1OCCCCN1CCCC1 returned CHOP inh 14, UPR XBP1 act 2, Jurkat NFkB inh -8, 697 NFkB inh -18 and UPR CHOP act 1.
For C[C@H](CO)N1C[C@H](C)[C@@H](CN(C)S(=O)(=O)c2ccc(F)cc2)Oc2c(NC(=O)Cc3ccccc3)cccc2C1=O the results were UPR XBP1 act 1, Jurkat NFkB inh 4, 697 NFkB inh 1 and UPR CHOP act -1.
For c1ccc2c(-c3c[nH]c4ccccc34)c3ccccc3nc2c1 the results were CHOP inh 98*, UPR XBP1 act 1, Jurkat NFkB inh 4, 697 NFkB inh 2, UPR CHOP act -1 and CHOP confirm -18.
CCOc1ccc(S(=O)(=O)NCCC(=O)Nc2cccc(C(=O)OC)c2)cc1 was read as UPR XBP1 act -3, Jurkat NFkB inh 11, 697 NFkB inh 3 and UPR CHOP act 0.
CCCC(=O)NC(c1ccco1)c1cc([N+](=O)[O-])c2cccnc2c1O (configuration not stated) was read as CHOP inh 16, UPR XBP1 act -4, Jurkat NFkB inh 10, 697 NFkB inh 5 and UPR CHOP act 8.
CCOC(=O)Cn1c(=NC(=O)c2nc3ccccc3s2)sc2cc(S(N)(=O)=O)ccc21 was read as CHOP inh 103*, UPR XBP1 act 7, Jurkat NFkB inh 4, 697 NFkB inh 19, UPR CHOP act 0 and CHOP confirm 18.
Screening CC(C)NS(=O)(=O)c1ccc(OCC(=O)NCc2ccc3c(c2)OCO3)c(Cl)c1 returned CHOP inh 24, UPR XBP1 act -3, Jurkat NFkB inh -17, 697 NFkB inh 11 and UPR CHOP act -2.
Screening Cn1c(=O)[nH]c(=O)c2c1nc(Br)n2Cc1cccc(Br)c1 returned UPR XBP1 act 0, Jurkat NFkB inh 9, 697 NFkB inh -14 and UPR CHOP act 2.
For S=C1SCN(Cc2cccnc2)CN1Cc1ccccc1 the results were CHOP inh -109, UPR XBP1 act 4, Jurkat NFkB inh -9, 697 NFkB inh 10 and UPR CHOP act -1.
Screening CCN(CCO)c1ncnc2c1sc1nc(CC(C)C)c3c(c12)CC(C)(C)OC3 returned CHOP inh 106*, UPR XBP1 act 12, Jurkat NFkB inh -9, 697 NFkB inh -8, UPR CHOP act 1 and CHOP confirm 92*.
For O=c1[nH]c2ccc(S(=O)(=O)N3CCC(Cc4ccccc4)CC3)cc2o1 the results were CHOP inh 100*, UPR XBP1 act -2, Jurkat NFkB inh -15, 697 NFkB inh -42, UPR CHOP act -1 and CHOP confirm 16.
CC1Cc2ccccc2N1C(=O)CSc1ncccn1 (configuration not stated) was read as UPR XBP1 act 0, Jurkat NFkB inh -15, 697 NFkB inh 2 and UPR CHOP act 2.
`Cc1cc(/C=C2\C(=O)NN(c3ccccc3)C2=O)c(C)n1-c1ccccc1O` gave CHOP inh 96*, UPR XBP1 act 2, Jurkat NFkB inh -34, 697 NFkB inh -77, UPR CHOP act 5 and CHOP confirm 15.
For O=C(Nc1ccccc1)C1=C(c2ccccc2)S(=O)(=O)CCS1(=O)=O the results were CHOP inh 108* and CHOP confirm 110*.
CCN1CCCC1CNc1ccc(S(C)(=O)=O)cc1[N+](=O)[O-] (configuration not stated) was read as UPR XBP1 act 9, Jurkat NFkB inh -15, 697 NFkB inh -1 and UPR CHOP act 0.
`CC(C)(C)c1ccc(OCC(O)CN(CCO)CC(O)Cn2ccc3ccccc32)cc1` (configuration not stated) gave CHOP inh 103*, UPR XBP1 act -3, Jurkat NFkB inh 3, 697 NFkB inh -9, UPR CHOP act -2 and CHOP confirm 4.
Screening COC(=O)Oc1ccc(/C=N/NC(=O)CSCc2ccccc2Br)cc1OC returned CHOP inh 96*, UPR XBP1 act 6, Jurkat NFkB inh 20, 697 NFkB inh -50, UPR CHOP act 1 and CHOP confirm 75*.
For C[C@@H]1CN([C@H](C)CO)C(=O)Cc2cc(NS(=O)(=O)c3ccc(F)cc3)ccc2O[C@H]1CN(C)Cc1ccc(C(=O)O)cc1 the results were UPR XBP1 act -3, Jurkat NFkB inh 8, 697 NFkB inh 18 and UPR CHOP act 1.
For CCOC(=O)[C@H]1[C@H]2COc3ccc(Cl)cc3[C@@H]2N2C(=O)CN(Cc3ccco3)C(=O)[C@@]12C the results were UPR XBP1 act 1, Jurkat NFkB inh -10, 697 NFkB inh 7 and UPR CHOP act -1.
Cc1cccc(Oc2cc(NC(=O)Cn3cnc([N+](=O)[O-])n3)cc([N+](=O)[O-])c2)c1 was read as CHOP inh 103* and CHOP confirm 34.
For Cc1ccc2nc(-c3ccc(NC(=O)CNC4CC4)cc3)sc2c1 the results were CHOP inh 28.
Screening O=C(CCl)N(c1ccccc1)C1CCCCC1 returned CHOP inh 107*, UPR XBP1 act -8, Jurkat NFkB inh 1, 697 NFkB inh -9, UPR CHOP act -1 and CHOP confirm 16.
